What all share (format): functional
A short description of assay [1]: Inhibitory concentration required for in vitro cytotoxic activity against human U2-OS osteosarcoma cell line. Summed up:
(§1)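 MTT growth inhibition; U2-OS or cisplatin-resistant U2-OS/Pt monolayers in DMEM with 10% fetal calf serum, penicillin/streptomycin; (3-5) × 10³ cells/well, attached overnight; five dilutions (from 1 mg/mL stocks in water or dimethylformamide) added in quadruplicate; 72 h exposure; MTT ~120 min, DMSO dissolution, OD 590 nm; IC50 versus control read graphically.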

Assay [2] is described as follows: Inhibitory concentration required for in vitro cytotoxic activity against human U2-OS osteosarcoma cell line (cisplatin Resistant). Summed up:
as §1

A further assay is filed under the species Homo sapiens. The assay is described as follows: Relative ratio of IC50 values in both cell lines (U2-OS/Pt)/U2-OS). Summed up:
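Ratio of IC50 in U2-OS/Pt over U2-OS, both from the 72 h MTT growth-inhibition assay (quadruplicate wells, five dilutions, OD 590 nm, IC50 derived graphically).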

As for CISPLATIN [listing 1 of 2 here], the values for the IC50 in assay [1] and in assay [2] were 2.9 µM and 7.3 µM, respectively. Regarding CISPLATIN [listing 2 of 2 here], the RF in the assay listed under Homo sapiens worked out at 2.5.

(Values after ChEMBL document CHEMBL1141142, “Application of fluorescence microscopy for investigation of cellular distribution of dinuclear platinum anticancer drugs” (J Med Chem, 2005).)
